Calls of active or inactive are those of the source. No cut-off for these calls is given here.
What was measured:
[1] = test system: HCT-15; experiment: Cytotoxicity against human HCT15 cells after 48 hrs by MTT assay; type: functional, cell-based; conditions: HCT-15, 48 h
Outline: (§1)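 Cells seeded at 10^5 cells/mL in 100 µL RPMI-1640 with 10% FBS; compounds added at various concentrations after 24 h and incubated 48 h. MTT (5 mg/mL stock in PBS, 50 µL per well) was added for a further incubation. Medium was discarded, formazan dissolved in DMSO, and absorbance read at 540 nm.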

[2] = test system: SK-OV-3; experiment: Cytotoxicity against human SKOV3 cells after 48 hrs by MTT assay; type: functional, cell-based; conditions: SK-OV-3, 48 h; outline: as §1
[3] = test system: A549; experiment: Cytotoxicity against human A549 cells after 48 hrs by MTT assay; type: functional, cell-based; conditions: A549, 48 h; outline: as §1
[4] = test system: SK-MEL-2; experiment: Cytotoxicity against human SK-MEL-2 cells after 48 hrs by MTT assay; type: functional, cell-based; conditions: SK-MEL-2, 48 h; outline: as §1
[5] = species: Bos taurus; experiment: Inhibition of calf thymus topoisomerase 1-mediated relaxation of supercoiled pBR322 DNA at 20 to 100 uM after 30 mins using ethidium bromide staining by UV-light transillumination analysis
Outline: (§2)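 Plasmid pBR322 (200 ng) with 0.3 U calf thymus topo I, compound at final 20 or 100 μM, 37 °C for 30 min in relaxation buffer (35 mM Tris–HCl pH 8.0, 72 mM KCl, MgCl2, DTT, spermidine, 0.01% BSA). Stopped with SDS loading mix, run on 1% agarose in TBE for 10 h, stained with ethidium bromide (0.5 μg/mL), and UV-visualized and quantitated. Scored semiquantitatively against camptothecin.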

[6] = species: Bos taurus; experiment: Inhibition of calf thymus topoisomerase 1-mediated relaxation of supercoiled pBR322 DNA at 20 to 100 uM after 30 mins using ethidium bromide staining by UV-light transillumination analysis relative to camptothecin; outline: as §2

Row | SMILES | IC50 [1] | IC50 [2] | IC50 [3] | IC50 [4] | inhibition [5] | inhibition [6]
1 | C=CCn1c(-c2cc3c(cc2COCOC)OCO3)cc2ccccc2c1=O | 36.1 µM | 29.5 µM | 19.8 µM | 15.4 µM | Active | –
2 | CC[C@@]1(O)C(=O)OCc2c1cc1n(c2=O)Cc2cc3ccccc3nc2-1 [CAMPTOTHECIN] | 0.166 µM | 2.54 µM | 0.091 µM | 7.86 µM | Active | –
3 | C=CCn1c(-c2ccc(OC)cc2C=O)cc2ccccc2c1=O | 56.5 µM | 65.5 µM | 88.1 µM | 88.9 µM | Active | –
4 | C=CCn1c(-c2cc(OC)c(OC)cc2C=C)cc2ccccc2c1=O | 75.2 µM | 35.5 µM | 43.2 µM | 47.7 µM | Active | –
5 | C=CCn1c(-c2cc3c(cc2COCOC)OCO3)cc2ccc(OC)c(OC)c2c1=O | 28.2 µM | > 100 µM | 29.9 µM | 27.4 µM | inactive | –
6 | C=CCn1c(-c2cc(OC)c(OC)cc2C=O)cc2ccccc2c1=O | 77.5 µM | 85.5 µM | 76.3 µM | 67.6 µM | Active | –
7 | C=CCn1c(-c2cc3c(cc2C=C)OCO3)cc2ccc(OC)c(OC)c2c1=O | > 100 µM | > 100 µM | > 100 µM | > 100 µM | inactive | –
8 | C=CCn1c(-c2cc3c(cc2C=O)OCO3)cc2ccccc2c1=O | 54.1 µM | 56.9 µM | 87.5 µM | > 100 µM | Active | –
9 | C=CCn1c(-c2ccc(OC)cc2COCOC)cc2ccccc2c1=O | 27.8 µM | > 100 µM | > 100 µM | 42.6 µM | Active | –
10 | C=CCn1c(-c2cc(OC)c(OC)cc2COCOC)cc2ccccc2c1=O | 78.7 µM | 37.7 µM | 88.1 µM | 75 µM | Active | –
11 | C=CCn1c(-c2ccc(OC)cc2C=C)cc2ccccc2c1=O | 22.8 µM | 43.8 µM | 17.2 µM | 11.6 µM | Active | –
12 | COCOCc1cc2c(cc1-c1cc3ccccc3c(=O)[nH]1)OCO2 | 13.1 µM | 22.9 µM | 7.93 µM | 64.5 µM | – | Active
13 | COCOCc1cc(OC)ccc1-c1cc2ccccc2c(=O)[nH]1 | 27.5 µM | 75.5 µM | 45.3 µM | 97.6 µM | Active | –
14 | C=CCn1c(-c2cc3c(cc2C=O)OCO3)cc2ccc(OC)c(OC)c2c1=O | 63.9 µM | 61.7 µM | 85.1 µM | 71.2 µM | Active | –
15 | COc1cc2c(cc1OC)-c1cc3ccccc3c(=O)n1CC=C2 | 21.3 µM | 11 µM | 14.8 µM | 6.23 µM | Active | –
16 | C=CCn1c(-c2cc3c(cc2C=C)OCO3)cc2ccccc2c1=O | 11.2 µM | 13.6 µM | 19.3 µM | 9.36 µM | Active | –
17 | COc1ccc2cc3n(c(=O)c2c1OC)CC=Cc1cc2c(cc1-3)OCO2 | 6.34 µM | 2.8 µM | 7.45 µM | 2.54 µM | Active | –
18 | O=c1c2ccccc2cc2n1CC=Cc1cc3c(cc1-2)OCO3 | 20.1 µM | 29.1 µM | 17.1 µM | 28.6 µM | Active | –
19 | COc1ccc2c(c1)C=CCn1c-2cc2ccccc2c1=O | 12.6 µM | 24.3 µM | 6.48 µM | 7.74 µM | Active | –
20 | COCOCc1cc(OC)c(OC)cc1-c1cc2ccccc2c(=O)[nH]1 | 73.7 µM | 87.7 µM | 85.1 µM | 55.2 µM | Active | –
